16 compounds from article PMC4324837 (Antiviral research, 2014) can be followed below.

The structures appear in SMILES notation. Counter-ions that a name gives are not always drawn. Numbered stars: 1 amine (or outer) side, 2 acyl side, 3 side chain; on linkers, the order of the positions; unused ones are H or OH. Bridge positions count the residues as written; N and C are the ends. Square brackets hold non-standard residues; d marks the D form. Peptide text beside a SMILES is read from it. I, II: the chains in the order shown. Actinocin(9to1) = Cc1c2oc3c(C)ccc(C(=O)[*:1])c3nc-2c(C(=O)[*:2])c(N)c1=O; NMeV = CN[C@H](C(=O)O)C(C)C; Sar = CNCC(=O)O

Series [1] relates to CMV AD169IE2-YFP. Description: High-content screen, IE2-YFP nuclear fluorescence in infected MRC5 cells. Type of series: cell-based, Human cytomegalovirus. The note with it: for activity at 5.6 µM: Human betaherpesvirus 5, MRC5, 16 h, read-out: YFP Intensity (%); for reduction of YFP intensity: primary screen, screening dose (5μM printed elsewhere in the source).
The nature of series [2]: CC50 / cell viability by NucGreen staining, MRC5 cells. Type of series: cell-based, Human. As to conditions: human.
The test system of another series is CMV AD169. Nature of the series: Immunoblot of viral early protein US11 in infected MRC5 cells. Type of series: cell-based, Human cytomegalovirus. The note with it: MRC5, AD169-WT MOI 3, 20 hpi; for US11 protein level in infected cells: 50 or 500nM of respective compound. Summed up: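 MRC5 cells were pretreated 1 h at 37 °C with test compound or 0.1% DMSO, infected with wild-type AD169 (MOI 3), then washed once with DMEM before analysis.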
Background: A western blot detects proteins with antibodies after separation by electrophoresis.

In the next series the test system is CMV. Nature of the series: Addition of compound after infection. Type of series: cell-based, Human cytomegalovirus. The note with it: added up to 4hpi, data not shown.
Series [3] has as its system CMV AD169IE2-YFP. Description: in vitro. Type of series: cell-based, Human cytomegalovirus. The note with it: MRC5 cells; for Selective Ratio (CC50/EC50) / selectivity ratio: AD169IE2-YFP; for selectivity ratio: human, Selective Ratio (CC50/EC50).
Series [4] concerns MRC5 cells. Description: CC50 / cell viability by NucGreen staining, MRC5 cells. Type of series: cell-based, Human. As to conditions: MRC5 cells, 0-5μM, 19 hours, NucGreen.
A further series has as its system CMV TB40/EFLAG-YFP. Nature of the series: EC50 of convallatoxin, clinical strain reporter virus in ARPE-19 cells. As to conditions: Human betaherpesvirus 5, ARPE-19. Type of series: cell-based, Human cytomegalovirus. Summed up: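 ARPE-19 cells, 10,000/well in 96-well plates, got DMEM with test compound (0-10 nM) the next day, in sextuplicate. They were then infected with TB40/E FLAG-YFP (US28 replaced by FLAG-YFP; MOI 20). YFP+ cells were counted at 120 hpi on an Acumen eX3 cytometer, with positive meaning above 2 SD of background. % infection was set against DMSO-treated cells; EC50 came from a three-parameter log(inhibitor)-response fit of mean values.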

The nature of series [5]: Cell viability by NucGreen staining, ARPE-19 cells. Type of series: cell-based. The note with it: human. Summed up:
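ARPE-19 cells, 10,000/well in 96-well plates, were exposed next day to test compound in DMEM, in sextuplicate. After 19 h, NucGreen dead-cell stain went into three of six wells per condition for 10 min at RT. Total cells were counted by fixing with 4% paraformaldehyde and adding NucGreen for 10 min. Signal was read on a fluorescent plate reader, and % viability was taken from NucGreen-positive counts of treated versus total cells.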

Series [6] concerns CMV AD169IE2-YFP. Description: Multi-cycle infection study, YFP+ cells under long-term convallatoxin treatment. Type of series: cell-based, Human cytomegalovirus. The procedure, abridged: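 MRC5 cells, 10,000/well in 96-well plates, received DMEM with test compound (0, 5, 10 or 50 nM) in sextuplicate. In one plate this was followed immediately by AD169 IE2-YFP infection (MOI 0.5) or medium alone. In the other, cells were infected (MOI 0.5) or mock-infected for 36 h before compound-containing medium was added. IE2-YFP-positive cells were read on a fluorescent plate reader up to 168 hpi.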

Series [7] in a line: Cell viability under prolonged treatment, uninfected MRC5 fibroblasts, NucGreen. Type of series: cell-based, Human. As to conditions: human, uninfected MRC5 fibroblasts. The procedure, abridged: (§1)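 Uninfected MRC5 fibroblasts, 10,000/well in 96-well plates, were kept in DMEM with test compound (0, 5, 10 or 50 nM) in sextuplicate for up to 168 h. NucGreen dead-cell staining was read on a fluorescent plate reader. Percent viability used the total cell number of DMSO-treated wells as 100%, plotted at 72, 120 and 168 hpi.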

Series [8] deals with MRC5 cells. The description is as above. Type of series: cell-based, Human. The note with it: 5nM, throughout the timecourse (up to 168 hours). Summed up:
as §1

The test system of series [9] is CMV AD169IE2-YFP. Type of series: cell-based, Human cytomegalovirus. As to conditions: MRC5, MOI 0.5, compound present until 24 hpi.

As for `Cc1c2oc3c(C)ccc(C(=O)N[C@@H]4C(=O)N[C@H](C(C)C)C(=O)N5CCC[C@H]5C(=O)N(C)CC(=O)N(C)[C@@H](C(C)C)C(=O)O[C@@H]4C)c3nc-2c(C(=O)N[C@@H]2C(=O)N[C@H](C(C)C)C(=O)N3CCC[C@H]3C(=O)N(C)CC(=O)N(C)[C@@H](C(C)C)C(=O)O[C@@H]2C)c(N)c1=O` [Actinomycin D] (I: T[dV]P[Sar][NMeV] / II: T[dV]P[Sar][NMeV]; ester I:1-I:C, II:1-II:C; linker I:N-II:N via Actinocin(9to1)), the activity at 5.6 µM with CMV AD169IE2-YFP [1] worked out at 5.8 ± 0.11%.

Regarding `COc1cc2c(c(OC)c1OC)-c1ccc(OC)c(=O)cc1[C@@H](NC(C)=O)CC2` [Colchicine], in the series on CMV AD169IE2-YFP [1], the activity at 5.6 µM was 17.3 ± 0.34%. Also, the CC50 (as a rule, the concentration that lowers cell viability or growth by half) at 19 h in [2] is over 5000 nM. In addition, the “US11 protein level in infected cells” value in the series on CMV AD169 is “lower levels of US11”. Also, the “effect on infection when added after infection” value in the series on CMV is “reduced infection”.

With `COc1ccc2c(c1OC)C(=O)O[C@@H]2[C@H]1c2c(cc3c(c2OC)OCO3)CCN1C` [Noscapine], in the series with CMV AD169IE2-YFP [1], the activity at 5.6 µM was found to be 106%.

For `COc1cc(C2c3cc4c(cc3C(O)C3COC(=O)C23)OCO4)cc(OC)c1O` (stereo not drawn) [4′-demethyl-epipodophyllotoxin], in the series with CMV AD169IE2-YFP [3], the “Selective Ratio (CC50/EC50)” value is over 1.5. In the series on MRC5 cells [4], the CC50 was over 5000 nM.

On to `CC[C@]1(O)C[C@@H]2CN(CCc3c([nH]c4ccccc34)[C@@](C(=O)OC)(c3cc4c(cc3OC)N(C)[C@H]3[C@@](O)(C(=O)OC)[C@H](OC(C)=O)[C@]5(CC)C=CCN6CC[C@]43[C@@H]65)C2)C1` [Vinblastine sulfate], for which the activity at 5.6 µM with CMV AD169IE2-YFP [1] is 24.2 ± 0.48%.

Consider `COc1cc([C@@H]2c3cc4c(c(O)c3C[C@H]3COC(=O)[C@@H]32)OCO4)cc(OC)c1OC` [β-peltatin], for which the activity at 5.6 µM in the series on CMV AD169IE2-YFP [1] is 20.5 ± 0.41%.

For the compound `C[C@@H]1C[C@@H]([C@H](O)CC2CC(=O)NC(=O)C2)C(=O)[C@@H](C)C1` [Cycloheximide], the activity at 5.6 µM with CMV AD169IE2-YFP [1] is 11.2 ± 1.8%.

Take `COc1cc([C@@H]2c3cc4c(cc3[C@H](O)[C@H]3COC(=O)[C@H]23)OCO4)cc(OC)c1OC` [Podofilox]: the activity at 5.6 µM in the series on CMV AD169IE2-YFP [1] is 14.5 ± 0.31%. Moreover, the selectivity ratio with CMV AD169IE2-YFP [3] was over 192. For the same compound, the half-maximal cytotoxic concentration (CC50) at 19 h in series [2] (MRC5 cells) is over 5000 nM. The “US11 protein level in infected cells” value in the series on CMV AD169 was “lower levels of US11”.

Take `CN(C)C(=S)SSC(=S)N(C)C` [Thiram]: the activity at 5.6 µM in the series on CMV AD169IE2-YFP [1] was 14 ± 0.29%. Moreover, the “Selective Ratio (CC50/EC50)” value in the series on CMV AD169IE2-YFP [3] is given as under 0.4; with CMV AD169IE2-YFP [3] (listed as thiram), under 30. This compound also displayed a CC50 at 19 h in series [2] (MRC5 cells) of 2200 nM.

`CC[C@H]1CN2CCc3cc(OC)c(OC)cc3[C@@H]2C[C@@H]1C[C@H]1NCCc2cc(OC)c(OC)cc21` [emetine]: the “reduction of YFP intensity” value in the series on CMV AD169IE2-YFP [1] came to 41%.

With `C[C@@H]1O[C@@H](O[C@H]2CC[C@]3(C=O)[C@H]4CC[C@]5(C)[C@@H](C6=CC(=O)OC6)CC[C@]5(O)[C@@H]4CC[C@]3(O)C2)[C@H](O)[C@H](O)[C@H]1O` [Convallatoxin], the activity at 5.6 µM in the series with CMV AD169IE2-YFP [1] was 27.8 ± 0.87%. Besides, the selectivity ratio in the series on CMV AD169IE2-YFP [3] is over 454. In addition, in series [2], the CC50 at 19 h was over 5000 nM and the viability – broadly, a per cent measure of how many cells are alive, often set against a control – at 19 h, 5 µM came out at 100%. The 50% effective concentration (EC50) (usually the concentration at which the effect is half-maximal) in the series on CMV TB40/EFLAG-YFP was determined as 0.1 nM. This compound showed a viability at 19 h, 10 nM in series [5] of about 80%. The “US11 protein level in infected cells” value with CMV AD169 was “lower levels of US11”. For the same compound, the US11 expression result in the series on CMV AD169 (convallatoxin 5-50nM (all concentrations)) is recorded as “blocked the expression of US11 at all concentrations”. Besides, the “fluorescent expression relative to DMSO-treated cells” value with CMV AD169IE2-YFP [6] (5nM, added at 0hpi, by 100hpi) was “approximately half”. For the same compound, the “number of YFP+ cells compared to DMSO” value in the series with CMV AD169IE2-YFP [6] (MRC5, MOI 0.5, 5, 10 or 50nM added simultaneously with virus (0hpi)) was “reduced the number of YFP+ cells in a dose-dependent manner”. For the same compound, in the series on CMV AD169IE2-YFP [6] (MRC5, MOI 0.5, treatment of infected cells at 36hpi), the “number of YFP+ cells” value is recorded as “significant decrease of YFP+ cells”. In series [7], the viability at 120 h, 0.01 µM was found to be 79%; the viability at 120 h, 0.05 µM was 61%; the viability at 168 h, 0.01 µM is 91%; the viability at 168 h, 0.05 µM was found to be 82%. Further, the “effect on cell viability” value in the series on MRC5 cells [8] was “no detectable effect”. The “YFP fluorescence (% infection vs DMSO)” value in the series with CMV AD169IE2-YFP [9] (followed 9 days, ganciclovir 12μM) was “significant decrease in fluorescence”. Besides, the “decrease in virus titer compared to ganciclovir treatment” value in the series with CMV AD169IE2-YFP [9] (plaque assay of supernatants) is listed as about 10 fold.

Regarding `CC(=O)O[C@@H]1C[C@@]2(C)[C@H](c3ccoc3)C[C@H]3O[C@]32[C@]2(C)C(=O)C(O)=C3C(C)(C)C(=O)C=C[C@]3(C)[C@@H]12` [Anthothecol], the activity at 5.6 µM with CMV AD169IE2-YFP [1] came out at 27.5 ± 0.55%. Moreover, the “Selective Ratio (CC50/EC50)” value was 0.4 in the series on CMV AD169IE2-YFP [3] and under 30 in the series with CMV AD169IE2-YFP [3] (listed as anthothecol). The compound further had a CC50 at 19 h in series [2] of 700 nM.

Consider `C[C@@H]1O[C@@H](O[C@H]2C[C@@H](O)[C@]3(CO)[C@H]4[C@H](O)C[C@]5(C)[C@@H](C6=CC(=O)OC6)CC[C@]5(O)[C@@H]4CC[C@]3(O)C2)[C@H](O)[C@H](O)[C@H]1O` [ouabain], for which, in the series with CMV AD169IE2-YFP [1], the “reduction of YFP intensity” value is at most 70%.

As for `COc1ccc(C[C@H]2NC[C@H](O)[C@H]2OC(C)=O)cc1` [Anisomycin], the EC50 with CMV AD169IE2-YFP [3] (MOI 3, 1 h pretreatment, 0-5μM, 18 hpi) is 170 nM.

With `CC[C@]1(O)C[C@H]2CN(CCc3c([nH]c4ccccc34)[C@@](C(=O)OC)(c3cc4c(cc3OC)N(C=O)[C@H]3[C@@](O)(C(=O)OC)[C@H](OC(C)=O)[C@]5(CC)C=CCN6CC[C@]43[C@@H]65)C2)C1` [Vincristine sulfate], in the series with CMV AD169IE2-YFP [1], the activity at 5.6 µM stood at 26.6 ± 0.53%. For the same compound, the “Selective Ratio (CC50/EC50)” value in the series with CMV AD169IE2-YFP [3] was 3.4. Also, it took 40 nM to reach half-maximal cytotoxicity in [2] (CC50 at 19 h).

For the compound `CO[C@H]1[C@H](O)[C@H](O[C@H]2CC[C@@]3(C=O)[C@H](CC[C@@H]4[C@@H]3CC[C@]3(C)[C@@H](C5=CC(=O)OC5)CC[C@]43O)C2)O[C@@H](C)[C@@H]1O` [peruvoside], the “reduction of YFP intensity” value with CMV AD169IE2-YFP [1] was at most 70%.
